From ChEMBL document CHEMBL3758101, “Synthesis and biological evaluation of fluorinated 1,5-diarylpyrrole-3-alkoxyethyl ether derivatives as selective COX-2 inhibitors endowed with anti-inflammatory activity” (Eur J Med Chem, 2016)
Active and inactive are the calls of the source.

What was measured:
[1] = tested on: HaCaT; experiment: Antiproliferative activity against human HaCaT cells at 1 uM after 24 hrs by BrdU incorporation assay; format: functional, cell-based
Summary of the method: (§1)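 HaCaT human keratinocytes were grown in high-glucose DMEM with 10% FBS and 2 mM L-glutamine at 37 °C and 5% CO2 to 80% confluency. Cells were treated 24 h with compound at 1, 10 or 50 µM (final DMSO ≤0.1%). Proliferation was read by BrdU incorporation as % of DMSO control; three experiments.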

[2] = tested on: Mus musculus; experiment: Antinociceptive activity in CD1 albino mouse model of acetic acid-induced visceral pain assessed as number of writhes at 20 mg/kg, po pretreated for 60 mins before acetic acid challenge measured after 5 mins (reference value: 32.5 +/- 2.4); format: functional
[3] = tested on: Mus musculus; experiment: Antinociceptive activity in CD1 albino mouse model of acetic acid-induced visceral pain assessed as number of writhes at 3 mg/kg, po pretreated for 30 mins before acetic acid challenge measured after 5 mins (reference value: 30.5 +/- 1.7); format: functional
[4] = tested on: Rattus norvegicus; experiment: Antihyperalgesic effect in Sprague-Dawley rat model of monosodium iodoacetate-induced osteoarthritis assessed as withdrawal threshold at 20 mg/kg, ip administered 14 days post MIA challenge measured after 90 mins by paw pressure test (reference value: 37.8 +/- 3.1 g); format: functional
Summary of the method: (§2)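 Male Sprague–Dawley rats (200–250 g). MIA (2 mg/25 µL) was injected into the left tibiotarsal joint on day 0 under 2% isoflurane; controls received 25 µL saline. On day 14 compound or vehicle was given at time 0. Paw pressure threshold (g) was read with an analgesimeter using a blunt conical probe on the dorsal paw at 30, 60, 90 and 120 min. Mean ± s.e.m., 6 rats.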

[5] = tested on: Rattus norvegicus; experiment: Antiinflammatory activity in Sprague-Dawley rat model of carrageenan-induced paw edema assessed as volume of paw edema at 3 mg/kg, po administered 2 hrs post carrageenan challenge measured after 60 mins by plethysmometry (reference value: 2.73 +/- 0.07 ml); format: functional
[6] = tested on: Rattus norvegicus; experiment: Antihyperalgesic effect in Sprague-Dawley rat model of monosodium iodoacetate-induced osteoarthritis assessed as withdrawal threshold at 3 mg/kg, ip administered 14 days post MIA challenge measured after 120 mins by paw pressure test (reference value: 39.2 +/- 4 g); format: functional; summary of the method: as §2
[7] = tested on: Rattus norvegicus; experiment: Antihyperalgesic activity in Sprague-Dawley rat model of carrageenan-induced inflammatory pain assessed as paw pressure threshold at 20 mg/kg, po administered 2 hrs post carrageenan challenge measured after 120 mins by paw pressure test (reference value: 34.5 +/- 4.4 g)
[8] = tested on: Rattus norvegicus; experiment: Antiinflammatory activity in Sprague-Dawley rat model of carrageenan-induced […] at 10 mg/kg, po administered 2 hrs post carrageenan challenge measured after 60 mins by […] (reference value: 35.4 +/- 3.6 ml); format: functional
[9] = tested on: HaCaT; experiment: Antiproliferative activity against human HaCaT cells after 24 hrs by BrdU incorporation assay; format: functional, cell-based; summary of the method: as §1
[10] = target: T1, Prostaglandin G/H synthase 1 (Mus musculus, UniProt P22437); experiment: Inhibition of COX-1 in mouse J774 cells assessed as reduction in PGE2 level using arachidonic acid as substrate preincubated for 15 mins followed by incubation with arachidonic acid for 30 mins by radio immunoassay; format: cell-based
T1 sequence (P22437 whole entry): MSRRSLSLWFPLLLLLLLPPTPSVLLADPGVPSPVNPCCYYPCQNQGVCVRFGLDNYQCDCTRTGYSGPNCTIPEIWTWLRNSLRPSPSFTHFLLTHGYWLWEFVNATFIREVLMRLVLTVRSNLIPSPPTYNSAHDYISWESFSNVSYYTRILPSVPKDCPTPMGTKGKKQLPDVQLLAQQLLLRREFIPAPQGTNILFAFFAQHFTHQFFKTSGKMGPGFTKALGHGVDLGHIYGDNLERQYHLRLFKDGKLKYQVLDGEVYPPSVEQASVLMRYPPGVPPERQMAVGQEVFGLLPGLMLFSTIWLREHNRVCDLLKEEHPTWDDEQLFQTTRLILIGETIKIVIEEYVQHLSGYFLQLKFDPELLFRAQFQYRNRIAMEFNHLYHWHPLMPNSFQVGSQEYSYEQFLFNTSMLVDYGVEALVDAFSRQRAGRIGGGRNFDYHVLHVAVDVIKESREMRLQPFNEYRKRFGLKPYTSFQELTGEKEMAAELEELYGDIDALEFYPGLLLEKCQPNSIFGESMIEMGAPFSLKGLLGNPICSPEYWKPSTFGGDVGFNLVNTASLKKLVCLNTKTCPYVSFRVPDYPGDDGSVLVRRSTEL
Summary of the method: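 Murine J774 macrophages (2.5 × 10^5 cells/mL) were adhered 2 h at 37 °C and given fresh medium. Cells were pretreated with compound at 100 µM for 15 min, then incubated 30 min at 37 °C with 15 µM arachidonic acid. Supernatant PGE2 was measured by RIA as % inhibition versus control; triplicate wells, three experiments, IC50 from a sigmoidal variable-slope fit.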

[11] = tested on: Rattus norvegicus; experiment: Antiinflammatory activity in Sprague-Dawley rat model of carrageenan-induced paw edema assessed as paw volume at 3 mg/kg, po administered 2 hrs post carrageenan challenge measured after 90 mins by plethysmometry (reference value: 37.2 +/- 3.4 ml); format: functional
[12] = tested on: Rattus norvegicus; experiment: Antihyperalgesic effect in Sprague-Dawley rat model of monosodium iodoacetate-induced osteoarthritis assessed as withdrawal threshold at 3 mg/kg, ip administered 14 days post MIA challenge measured after 90 mins by paw pressure test (reference value: 37.8 +/- 3.1 g); format: functional; summary of the method: as §2
[13] = tested on: Mus musculus; experiment: Antinociceptive activity in CD1 albino mouse model of acetic acid-induced visceral pain assessed as number of writhes at 10 mg/kg, po pretreated for 60 mins before acetic acid challenge measured after 5 mins (reference value: 32.5 +/- 2.4); format: functional
[14] = tested on: Rattus norvegicus; experiment: Antiinflammatory activity in Sprague-Dawley rat model of carrageenan-induced paw edema assessed as paw volume at 10 mg/kg, po administered 2 hrs post carrageenan challenge measured after 90 mins by plethysmometry (reference value: 37.2 +/- 3.4 ml); format: functional
[15] = tested on: HaCaT; experiment: Antiproliferative activity against human HaCaT cells at 10 uM after 24 hrs by BrdU incorporation assay; format: functional, cell-based; summary of the method: as §1
[16] = tested on: Rattus norvegicus; experiment: Antiinflammatory activity in Sprague-Dawley rat model of carrageenan-induced paw edema assessed as volume of paw edema at 10 mg/kg, po administered 2 hrs post carrageenan challenge measured after 60 mins by plethysmometry (reference value: 2.73 +/- 0.07 ml); format: functional
[17] = tested on: Rattus norvegicus; experiment: Antiinflammatory activity in Sprague-Dawley rat model of carrageenan-induced paw edema assessed as volume of paw edema at 20 mg/kg, po administered 2 hrs post carrageenan challenge measured after 60 mins by plethysmometry (reference value: 2.73 +/- 0.07 ml); format: functional
[18] = tested on: Rattus norvegicus; experiment: Antiinflammatory activity in Sprague-Dawley rat model of carrageenan-induced paw edema assessed as paw volume at 20 mg/kg, po administered 2 hrs post carrageenan challenge measured after 30 mins by plethysmometry (reference value: 34.1 +/- 2.3 ml); format: functional
[19] = tested on: Rattus norvegicus; experiment: Antihyperalgesic effect in Sprague-Dawley rat model of monosodium iodoacetate-induced osteoarthritis assessed as withdrawal threshold at 10 mg/kg, ip administered 14 days post MIA challenge measured after 30 mins by paw pressure test (reference value: 37.8 +/- 3.3 g); format: functional; summary of the method: as §2

`Cc1c(CCOCCCF)cc(-c2ccc(S(C)(=O)=O)cc2)n1-c1ccc(F)cc1` was tested, and the Activity [1] was “inactive”, the Activity [2] was 16.9 and the Activity [3] was 21.8. The Activity [4] was 43.8 g, the Activity [5] was 2.38 mL and the Activity [6] was 39 g. The Activity [7] was 35.5 g, the Activity [8] was 53.5 g and the Activity [9] was “Dose-dependent effect”. For the same molecule, the IC50 [10] was > 100 µM, the Activity [11] was 44.8 g and the Activity [12] was 42.4 g. The Activity [13] was 17.7, the Activity [14] was 47.2 g and the Activity [15] was “Active”. The Activity [16] was 2.15 mL, the Activity [17] was 2.06 mL and the Activity [18] was 53.9 g. The Activity [19] was 50.3 g.
